Activity calls are given as the source filed them. The rule behind the calls is not given here.
Assays:
[1] = Cell cycle arrest in mouse tsFT210 cells assessed as accumulation at G2/M phase at 100 uM after 18 hrs by flow cytometry; assay type: functional, cell-based
Outline: (§1)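 Synchronous-culture assay: tsFT210 cells seeded at 1x10^5 cells/mL, preincubated 1 h at 32 °C, then incubated with compound 18 h at 32 °C; morphology checked by microscopy; DNA content by flow cytometry after staining with 50 μg/mL propidium iodide, 0.1% sodium citrate, 0.2% NP-40; nuclei/chromosomes stained with Hoechst 33258 after KCl swelling and Carnoy fixation.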

[2] = Cell cycle arrest in mouse tsFT210 cells assessed as accumulation at G1 phase at 100 uM after 18 hrs by flow cytometry; assay type: functional, cell-based; outline: as §1
[3] = Antiproliferative activity against mouse tsFT210 cells after 48 hrs by WST-8 assay; assay type: functional, cell-based; conditions: tsFT210, 48 h
Outline: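 tsFT210 cells (temperature-sensitive cdc2 mutant from mouse mammary carcinoma FM3A), kept in RPMI 1640 with 10% fetal calf serum at 32 °C; exponentially growing cells exposed to compound at 32 °C for 48 h, then WST-8 added for 4 h at 37 °C; absorbance at 450 nm read to estimate cell number; IC50 reported.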

[4] = Inhibition of tubulin polymerization in presence of microtubule-associated proteins
Outline: (§2)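 Tubulin containing MAPs in PME buffer (100 mM PIPES pH 6.9, 2 mM EGTA, 1 mM MgSO4) with GTP and drug in DMSO, tubulin added last; 37 °C, absorbance change at 351 nm over 10 min. Drug concentration varied across runs for delta absorbance versus concentration curves; colchicine standard curves made for each tubulin batch.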

PC-3 [5] = assay: Cytotoxicity against human PC3 cells at 10 uM after 72 hrs by Cell Titer 96 Aqueous Non-Radioactive assay; assay type: functional; conditions: PC-3, 72 h, read-out: Inhibition
Outline: (§3)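 MCF7, NCI-H520 or PC-3 cells (RPMI-1640, 10% FBS) plated 1 × 10^4/well, 24 h at 37 °C, exposed 72 h to drug at 10 or 100 μM in DMSO or EtOH vehicle (controls usually 0.2%). Survival by MTS/PMS formazan absorbance at 490 nm, plate blank subtracted, as percent of vehicle wells; quadruplicate; etoposide or m-AMSA positive controls.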

K562 = assay: Cytotoxicity against human K562 cells; assay type: functional
UO-31 = assay: Cytotoxicity against human UO31 cells; assay type: functional
[6] = Cytotoxicity against human H520 cells at 10 uM after 72 hrs by Cell Titer 96 Aqueous Non-Radioactive assay; assay type: functional; conditions: NCI-H520, 72 h, read-out: Inhibition; outline: as §3
SR = assay: Cytotoxicity against human SR cells; assay type: functional
DU-145 = assay: Cytotoxicity against human DU145 cells; assay type: functional
EKVX = assay: Cytotoxicity against human EKVX cells; assay type: functional
MCF7 [7] = assay: Cytotoxicity against human MCF7 cells after 72 hrs by Cell Titer 96 Aqueous Non-Radioactive assay; assay type: functional; conditions: MCF7, 72 h
Outline: (§4)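 MCF7, NCI-H520 and PC-3 cells in RPMI-1640 + 10% FBS, 2 mM L-glutamine, 0.1 mM non-essential amino acids; 1 × 10^4 cells/well, 24 h at 37 °C, then drug in DMSO or EtOH (<1%) for 72 h. Cells under 50% survival at 100 μM retested over further concentrations for GI50. MTS/PMS read at 490 nm, blank subtracted, versus vehicle wells; quadruplicate or more.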

[8] = Cytotoxicity against human H520 cells at 100 uM after 72 hrs by Cell Titer 96 Aqueous Non-Radioactive assay; assay type: functional; conditions: NCI-H520, 72 h, read-out: Inhibition; outline: as §3
[9] = Cytotoxicity against human […]; assay type: functional
MOLT-4 = assay: Cytotoxicity against human MOLT4 cells; assay type: functional
MCF7 [10] = assay: Cytotoxicity against human MCF7 cells at 10 uM after 72 hrs by Cell Titer 96 Aqueous Non-Radioactive assay; assay type: functional; conditions: MCF7, 72 h, read-out: Inhibition; outline: as §3
PC-3 [11] = assay: Cytotoxicity against human PC3 cells after 72 hrs by Cell Titer 96 Aqueous Non-Radioactive assay; assay type: functional; conditions: PC-3, 72 h; outline: as §4
IGROV-1 = assay: Cytotoxicity against human IGROV1 cells; assay type: functional
MCF7 [12] = assay: Cytotoxicity against human MCF7 cells at 100 uM after 72 hrs by Cell Titer 96 Aqueous Non-Radioactive assay; assay type: functional; conditions: MCF7, 72 h, read-out: Inhibition; outline: as §3
[13] = molecular target: DNA topoisomerase 2-alpha (Homo sapiens) (UniProt P11388); assay: Inhibition of topoisomerase 2 assessed as relaxation of supercoiled DNA at 100 uM
RPMI-8226 = assay: Cytotoxicity against human RPMI8226 cells; assay type: functional
PC-3 [14] = assay: Cytotoxicity against human PC3 cells at 100 uM after 72 hrs by Cell Titer 96 Aqueous Non-Radioactive assay; assay type: functional; conditions: PC-3, 72 h, read-out: Inhibition; outline: as §3
LOX IMVI = assay: Cytotoxicity against human LOX IMVI cells; assay type: functional
HOP-92 = assay: Cytotoxicity against human HOP92 cells; assay type: functional
[15] = Cytotoxicity against human HL60 (TB) cells; assay type: functional; conditions: HL-60
OVCAR-3 = assay: Cytotoxicity against human OVCAR-3 cells; assay type: functional
CCRF-CEM = assay: Cytotoxicity against human CCRF-CEM cells; assay type: functional
BT-549 = assay: Cytotoxicity against human BT549 cells; assay type: functional
COLO 205 = assay: Cytotoxicity against human COLO205 cells; assay type: functional
[16] = Inhibition of tubulin polymerization in presence of microtubule-associated proteins at 60 uM; outline: as §2
HT-29 = assay: Cytotoxicity against human HT29 cells; assay type: functional

Sequence of DNA topoisomerase 2-alpha (Homo sapiens) (P11388 whole entry): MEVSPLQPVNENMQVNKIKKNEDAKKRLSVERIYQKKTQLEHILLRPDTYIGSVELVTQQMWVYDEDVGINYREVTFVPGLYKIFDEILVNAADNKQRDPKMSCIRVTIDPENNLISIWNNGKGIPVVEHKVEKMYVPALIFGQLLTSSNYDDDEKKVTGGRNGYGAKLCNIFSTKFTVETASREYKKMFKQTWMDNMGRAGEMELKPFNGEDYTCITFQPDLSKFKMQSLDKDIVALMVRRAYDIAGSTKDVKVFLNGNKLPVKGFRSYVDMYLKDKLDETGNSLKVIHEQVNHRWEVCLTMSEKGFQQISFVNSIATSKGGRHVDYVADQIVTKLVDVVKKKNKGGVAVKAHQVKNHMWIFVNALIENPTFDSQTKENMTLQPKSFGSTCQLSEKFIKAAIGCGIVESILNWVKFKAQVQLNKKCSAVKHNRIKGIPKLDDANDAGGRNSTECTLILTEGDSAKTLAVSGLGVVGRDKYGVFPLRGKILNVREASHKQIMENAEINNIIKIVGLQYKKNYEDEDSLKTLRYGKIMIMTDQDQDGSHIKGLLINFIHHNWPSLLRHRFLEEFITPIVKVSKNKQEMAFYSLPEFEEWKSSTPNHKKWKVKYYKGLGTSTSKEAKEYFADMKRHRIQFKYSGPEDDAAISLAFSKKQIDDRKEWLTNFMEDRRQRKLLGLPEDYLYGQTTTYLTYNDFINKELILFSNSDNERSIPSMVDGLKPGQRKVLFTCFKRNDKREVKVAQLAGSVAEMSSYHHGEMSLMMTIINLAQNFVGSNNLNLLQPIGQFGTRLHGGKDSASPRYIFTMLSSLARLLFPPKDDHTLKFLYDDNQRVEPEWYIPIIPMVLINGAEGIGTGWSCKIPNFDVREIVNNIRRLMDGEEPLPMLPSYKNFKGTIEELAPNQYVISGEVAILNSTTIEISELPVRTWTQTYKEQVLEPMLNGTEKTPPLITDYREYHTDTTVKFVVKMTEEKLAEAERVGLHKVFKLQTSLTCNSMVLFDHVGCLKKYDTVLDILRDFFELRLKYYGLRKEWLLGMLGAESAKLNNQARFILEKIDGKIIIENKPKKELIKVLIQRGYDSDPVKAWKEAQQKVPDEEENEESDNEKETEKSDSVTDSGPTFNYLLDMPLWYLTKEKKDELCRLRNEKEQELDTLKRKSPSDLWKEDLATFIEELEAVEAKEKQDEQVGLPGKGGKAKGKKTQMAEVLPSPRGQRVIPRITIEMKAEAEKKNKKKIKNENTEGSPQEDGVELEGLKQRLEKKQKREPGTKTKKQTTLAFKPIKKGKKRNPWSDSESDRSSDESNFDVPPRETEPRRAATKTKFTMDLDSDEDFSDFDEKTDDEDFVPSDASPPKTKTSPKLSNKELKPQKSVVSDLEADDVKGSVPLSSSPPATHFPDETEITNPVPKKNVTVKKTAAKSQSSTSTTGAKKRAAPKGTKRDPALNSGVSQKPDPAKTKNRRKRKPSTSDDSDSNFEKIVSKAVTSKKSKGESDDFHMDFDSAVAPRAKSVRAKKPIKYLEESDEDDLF

## CC(C)=CCc1[nH]c2cc(N=[N+]=[N-])ccc2c1C[C@@H]1NC(=O)[C@@H]2CCCN2C1=O
[1]
  Activity: Active
[2]
  Activity: Active
[3]
  IC50: 60 µM

## CC(C)=CCc1[nH]c2cc(N=C=S)ccc2c1C[C@@H]1NC(=O)[C@@H]2CCCN2C1=O
[1]
  Activity: Active
[2]
  Activity: Active
[3]
  IC50: 50 µM

## CC(C)=CCc1[nH]c2cc(N)ccc2c1C[C@@H]1NC(=O)[C@@H]2CCCN2C1=O
[3]
  IC50: > 100 µM

## C=CCn1cc(C[C@@H]2NC(=O)[C@@H]3CCCN3C2=O)c2ccc(OC)cc21
[2]
  Activity: Active
[3]
  IC50: 62 µM

## COc1cc2c(c(OC)c1OC)-c1ccc(OC)c(=O)cc1[C@@H](NC(C)=O)CC2 [COLCHICINE]
[4]
  IC50: 44.9 µM

## COc1ccc2c(C[C@@H]3NC(=O)[C@H](C(C)C)NC3=O)c(CC=C(C)C)[nH]c2c1
[1]
  Activity: Active
[2]
  Activity: Active
[3]
  IC50: 19 µM

## COc1ccc2c(C[C@@H]3NC(=O)[C@@H]4CCCN4C3=O)c[nH]c2c1
[3]
  IC50: > 100 µM

## COc1ccc2c(C[C@H]3NC(=O)[C@H]4CCCN4C3=O)c(CC=C(C)C)[nH]c2c1
PC-3 [5]
  percent cell survival relative to vehicle control at 10 µM: > 100%
K562
  GI50: > 25 µM
UO-31
  GI50: > 25 µM
[6]
  percent cell survival relative to vehicle at 10 µM: 81.7%
SR
  GI50: > 25 µM
DU-145
  GI50: > 25 µM
EKVX
  GI50: > 25 µM
MCF7 [7]
  GI50: > 25 µM
[8]
  cell survival (% of vehicle control) at 100 µM: 75.2%
[9]
  GI50: > 25 µM
MOLT-4
  GI50: > 25 µM
MCF7 [10]
  cell survival (% of vehicle control) at 10 µM: > 100%
PC-3 [11]
  GI50: > 25 µM
IGROV-1
  GI50: > 25 µM
MCF7 [12]
  cell survival (% of vehicle control) at 100 µM: > 100%
[13]
  Activity: inactive
RPMI-8226
  GI50: > 25 µM
[4]
  IC50: > 700 µM
PC-3 [14]
  percent cell survival at 100 µM: 83.7%
LOX IMVI
  GI50: > 25 µM
HOP-92
  GI50: 23.1 µM
[15]
  GI50: > 25 µM
OVCAR-3
  GI50: > 25 µM
CCRF-CEM
  GI50: > 25 µM
BT-549
  GI50: > 25 µM
COLO 205
  GI50: > 25 µM

## C=CCn1c(CC=C(C)C)c(C[C@@H]2NC(=O)[C@@H]3CCCN3C2=O)c2ccc(OC)cc21
[3]
  IC50: 75 µM

## COc1ccc2c(C[C@@H]3NC(=O)[C@H]4CCCN4C3=O)c(CC=C(C)C)[nH]c2c1
PC-3 [5]
  percent cell survival relative to vehicle control at 10 µM: > 100%
K562
  GI50: > 100 µM
UO-31
  GI50: > 100 µM
[6]
  percent cell survival relative to vehicle at 10 µM: 99.3%
SR
  GI50: 76.9 µM
DU-145
  GI50: > 100 µM
EKVX
  GI50: > 100 µM
MCF7 [7]
  GI50: > 100 µM
[8]
  cell survival (% of vehicle control) at 100 µM: 98.5%
[9]
  GI50: > 100 µM
MOLT-4
  GI50: > 100 µM
[16]
  inhibition: < 2%
MCF7 [10]
  cell survival (% of vehicle control) at 10 µM: > 100%
PC-3 [11]
  GI50: > 100 µM
IGROV-1
  GI50: 50 µM
MCF7 [12]
  cell survival (% of vehicle control) at 100 µM: 99%
RPMI-8226
  GI50: 92 µM
PC-3 [14]
  percent cell survival at 100 µM: > 100%
LOX IMVI
  GI50: > 100 µM
HOP-92
  GI50: 16.8 µM
[15]
  GI50: > 100 µM
OVCAR-3
  GI50: 85.5 µM
HT-29
  GI50: 40.3 µM
CCRF-CEM
  GI50: 99.4 µM
BT-549
  GI50: > 100 µM
COLO 205
  GI50: > 100 µM

## COc1ccc2c(C[C@@H]3NC(=O)[C@@H]4CCCN4C3=O)cn(Cc3ccccc3)c2c1
[2]
  Activity: Active
[3]
  IC50: 46 µM

## CC(C)=CCc1[nH]c2cc([N+](=O)[O-])ccc2c1C[C@@H]1NC(=O)[C@@H]2CCCN2C1=O
[3]
  IC50: > 100 µM

## COc1ccc2c(C[C@@H]3NC(=O)[C@@H]4CCCN4C3=O)c(Cl)[nH]c2c1
[3]
  IC50: > 100 µM

— ChEMBL document CHEMBL1144702, “Synthesis and structure-activity relationship studies on tryprostatin A, an inhibitor of breast cancer resistance protein” (Bioorg Med Chem, 2008)
